ChEMBL document CHEMBL1138217, “Rapid discovery and structure-activity profiling of novel inhibitors of human immunodeficiency virus type 1 protease enabled by the copper(I)-catalyzed synthesis of 1,2,3-triazoles and their further functionalization” (J Med Chem, 2006)

Experiments:
[1] = target: Human immunodeficiency virus type 1 protease (Human immunodeficiency virus 1, UniProt Q72874); assay: Inhibition of HIV1 protease
In short: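 HIV-1 protease (SF-2-WTQ7K-Pr construct for the isolated inhibitors) at 20 µg/mL with 50 µM fluorogenic substrate Abz-Thr-Ile-Nle/Phe-(p-NO2)Gln-Arg-NH2, in 0.1 M MES, 0.2 M NaCl, pH 5.25, 5% (v/v) glycerol. Crude mixtures were screened at 5 µM as percent inhibition.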

[2] = target: Human immunodeficiency virus type 1 protease (Human immunodeficiency virus 1) (UniProt Q72874); assay: Inhibition of HIV1 protease at 5 uM
In short: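 Crude click-reaction DMSO mixtures (azide-alkyne, CuSO4 with copper turning, 1:1 tBuOH/H2O, 50 °C, 5 days) diluted to 5 µM in 0.1 M MES, 0.2 M NaCl, pH 5.25, 5% glycerol; HIV-1 protease 20 µg/mL plus fluorogenic substrate 50 µM added; fluorescence read directly in microplate; percent inhibition; TL-3 100 nM positive control.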

SMILES	Ki [1] [nM]	inhibition [2] [%]	IC50 [1] [nM]
Cc1ccc(Cl)cc1N1CCN(Cc2nnn([C@@H](Cc3ccccc3)[C@H](Cc3ccccc3)NC(=O)OC3CCCC3)c2CO)CC1	8	–	–
Cc1ccc(Cl)cc1N1CCN(Cc2nnn([C@@H](Cc3ccccc3)[C@H](Cc3ccccc3)NC(=O)OC3CCCC3)c2[C@@H](C)O)CC1	28	–	–
CC[C@H](O)c1c(CN2CCN(c3cc(C)ccc3C)CC2)nnn1[C@@H](Cc1ccccc1)[C@H](Cc1ccccc1)NC(=O)OC1CCCC1	27	–	–
Cc1ccc(C)c(N2CCN(Cc3nnn([C@@H](Cc4ccccc4)[C@H](Cc4ccccc4)NC(=O)OC4CCCC4)c3[Si](C)(C)C)CC2)c1	> 2500	–	–
Cc1ccc(Cl)cc1N1CCN(Cc2cn([C@@H](Cc3ccccc3)[C@H](Cc3ccccc3)NC(=O)CC3CCCC3)nn2)CC1	> 2500	28	–
CC[C@@H](O)c1c(CN2CCN(c3cc(C)ccc3C)CC2)nnn1[C@@H](Cc1ccccc1)[C@H](Cc1ccccc1)NC(=O)OC1CCCC1	42	–	–
Cc1ccc(C)c(N2CCN(Cc3cn([C@@H](Cc4ccccc4)[C@H](Cc4ccccc4)NC(=O)OC4CCCC4)nn3)CC2)c1	32	94	> 25000
Cc1ccc(Cl)cc1N1CCN(Cc2cn([C@@H](Cc3ccccc3)[C@H](Cc3ccccc3)NC(=O)O[C@@H]3CCOC3)nn2)CC1	83	71	–
Cc1ccc(C)c(N2CCN(Cc3nnn([C@@H](Cc4ccccc4)[C@H](Cc4ccccc4)NC(=O)OC4CCCC4)c3[C@@H](C)O)CC2)c1	25	–	–
Cc1ccc(C)c(N2CCN(Cc3nnn([C@@H](Cc4ccccc4)[C@H](Cc4ccccc4)NC(=O)OC4CCCC4)c3CO)CC2)c1	14	–	–
CC(C)(C)OC(=O)N[C@@H](Cc1ccccc1)[C@H](Cc1ccccc1)N=[N+]=[N-]	31000	–	–
Cc1ccc(C)c(N2CCN(Cc3nnn([C@@H](Cc4ccccc4)[C@H](Cc4ccccc4)NC(=O)OC4CCCC4)c3[C@H](C)O)CC2)c1	10	–	–
Cc1ccc(Cl)cc1N1CCN(Cc2cn([C@@H](Cc3ccccc3)[C@H](Cc3ccccc3)NC(=O)NC3CCCC3)nn2)CC1	–	19	–
O=C(N[C@@H](Cc1ccccc1)[C@H](Cc1ccccc1)n1cc(CN2CCC(O)(c3ccc(Cl)cc3)CC2)nn1)OC1CCCC1	–	26	–
CC(C)C[C@H](NC(=O)OC1CCCC1)[C@H](Cc1ccccc1)n1cc(CN2CCN(c3cccc(C(F)(F)F)c3)CC2)nn1	86	50	–
Cc1ccc(Cl)cc1N1CCN(Cc2cn([C@@H](Cc3ccccc3)[C@H](Cc3ccccc3)NC(=O)OCC3CCCCC3)nn2)CC1	–	53	–
Cc1ccc(Cl)cc1N1CCN(Cc2cn([C@@H](Cc3ccccc3)[C@H](Cc3ccccc3)NC(=O)Nc3ccc(F)cc3)nn2)CC1	–	30	–
O=C(N[C@@H](Cc1ccccc1)[C@H](Cc1ccccc1)n1cc(CN2CCN(c3cccc(C(F)(F)F)c3)CC2)nn1)OC1CCCC1 (stereo in doubt; (S,S)-7d)	98	–	–
Cc1ccc(Cl)cc1N1CCN(Cc2nnn([C@@H](Cc3ccccc3)[C@H](Cc3ccccc3)NC(=O)OC3CCCC3)c2[C@H](C)O)CC1	21	–	–
O=C(N[C@@H](Cc1ccccc1)[C@H](Cc1ccccc1)n1cc(CN2CCN(c3ccncc3)CC2)nn1)OC1CCCC1	–	12	–
Cc1ccc(Cl)cc1N1CCN(Cc2cn([C@@H](Cc3ccccc3)[C@H](Cc3ccccc3)NC(=O)OC3CCCC3)nn2)CC1	23	94	–
Cc1ccc(Cl)cc1N1CCN(Cc2cn([C@@H](Cc3ccccc3)[C@H](Cc3ccccc3)NC(=O)NC3CCCCC3)nn2)CC1	–	15	–
CCOC(=O)N1CCN(Cc2cn([C@@H](Cc3ccccc3)[C@H](Cc3ccccc3)NC(=O)OC3CCCC3)nn2)CC1	–	27	–
Cc1cccc(N2CCN(Cc3cn([C@@H](Cc4ccccc4)[C@H](Cc4ccccc4)NC(=O)OC4CCCC4)nn3)CC2)c1	–	87	–
